Values belong to the compound of their own block, whether it stands above or below them. The source made the active and inactive calls. No cut-off for these calls is given here.
Assays:
[1] = Inhibition of beta-lactamase VIM-2 (unknown origin) expressed in Escherichia coli LZ2310 assessed as potentiation of cefoxitin antibacterial activity by measuring cefoxitin induced diameter of inhibition zone at 240 uM incubated for 18 hrs by disk diffusion method (reference value: 14 mm)
Method in brief: (§1)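 Efflux-deficient E. coli LZ2310 (NorE, MdfA, AcrA knocked out) carrying pLB-II with the cloned MBL gene. Mueller-Hinton, CLSI disk diffusion; antibiotic disks (30 µg cefoxitin for VIM-2, 10 µg ampicillin for VIM-4, 30 µg ceftazidime for NDM-1/IMP-1) loaded with inhibitor in DMSO (≤15 µL). Zone diameter after 18 h, 35 ± 1 °C; DMSO and 220 µg EDTA controls. Triplicate.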

[2] = Inhibition of beta-lactamase CphA (unknown origin) expressed in Escherichia coli BL21(DE3) using imipenem as substrate by measuring substrate hydrolysis by spectrophotometric analysis
Method in brief: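 Enzyme 0.2–0.8 nM in 15 mM cacodylate pH 6.5, no added zinc, pre-incubated 30 min at 21 °C with inhibitor (100 μM screen). Imipenem substrate added from 10 mM stock; hydrolysis at 300 nm, 30 °C. Residual activity vs three uninhibited samples; Ki (1–100 μM inhibitor) by Hanes linearization, competitive model. Triplicate.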

[3] = Inhibition of beta-lactamase IMP-1 (unknown origin) expressed in Escherichia coli BL21(DE3) using imipenem as substrate by measuring substrate hydrolysis by spectrophotometric analysis
Method in brief: (§2)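 Purified enzyme (overproduced in E. coli BL21(DE3), pET-9a; ion-exchange and gel filtration), 1-70 nM final. Reporter substrate 150 μM imipenem, read at 300 nm, 30 °C, 50 mM HEPES pH 7.5. Single-point screen at 100 or 200 μM; Ki from v0/vi vs [I] (0.5–1,000 μM final) assuming competitive inhibition, or Dixon plot. Triplicate.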

[4] = Inhibition of beta-lactamase VIM-2 (unknown origin) expressed in Escherichia coli XL-1 assessed as potentiation of cefoxitin antibacterial activity by measuring cefoxitin induced diameter of inhibition zone at 240 uM incubated for 18 hrs by disk diffusion method (reference value: 8 mm)
Method in brief: (§3)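 Wild-type efflux E. coli XL-1 Blue transformed with pLB-II-VIM-2. Mueller-Hinton disk diffusion per CLSI, 30 µg cefoxitin disks loaded with inhibitor dissolved in DMSO (≤15 µL). Growth-inhibition zone measured after 18 h at 35 ± 1 °C; DMSO negative and 220 µg EDTA positive controls. Triplicate.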

[5] = Inhibition of beta-lactamase NDM1 (unknown origin) expressed in Escherichia coli BL21(DE3) using cefotaxime/nitrocefin as substrate by measuring substrate hydrolysis by spectrophotometric analysis
Method in brief: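 His-tagged enzyme from E. coli BL21(DE3) pET-15b, affinity-purified, 1-70 nM final. Reporter substrate 120 μM cefotaxime (260 nm) or 100 μM nitrocefin (482 nm), 30 °C, 50 mM HEPES pH 7.5. Inhibitor 0.5–1,000 μM final; competitive Ki from v0/vi vs [I] slope or Dixon plot. Triplicate.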

[6] = Inhibition of beta-lactamase VIM2 (unknown origin) expressed in Escherichia coli BL21(DE3) using imipenem as substrate by measuring substrate hydrolysis by spectrophotometric analysis; method in brief: as §2
[7] = Inhibition of beta-lactamase VIM4 (unknown origin) expressed in Escherichia coli BL21(DE3) using imipenem as substrate by measuring substrate hydrolysis by spectrophotometric analysis; method in brief: as §2
[8] = Inhibition of beta-lactamase L1 (unknown origin) expressed in Escherichia coli BL21(DE3) using nitrocefin as substrate by measuring substrate hydrolysis preincubated for 30 mins by spectrophotometric analysis
Method in brief: (§4)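 Enzyme 0.2–0.8 nM in 25 mM HEPES pH 7.5 with 50 μM ZnCl2 final, pre-incubated 30 min at 21 °C with inhibitor (100 μM screen). Nitrocefin 100 μM final, read at 482 nm, 30 °C. Residual activity vs three uninhibited samples; Ki (1–100 μM inhibitor) from Hanes linearization, competitive model. Triplicate.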

[9] = system: HeLa; test: Cytotoxicity in human HeLa cells assessed as cell lysis upto 250 uM incubated for 72 hrs by membrane integrity assay; type: cell-based
[10] = system: HUVEC; test: Cytotoxicity in human HUVEC cells assessed as reduction in cell viability upto 100 uM incubated for 72 hrs by MTT assay; type: cell-based
[11] = target: Hydroxyacylglutathione hydrolase (Homo sapiens); test: Inhibition of human Glyoxalase II expressed in Escherichia coli BL21 (DE3)
[12] = Inhibition of beta-lactamase VIM-2 (unknown origin) expressed in Escherichia coli LZ2310 assessed as potentiation of cefoxitin antibacterial activity by measuring cefoxitin induced diameter of inhibition zone at 80 uM incubated for 18 hrs by disk diffusion method (reference value: 14 mm); method in brief: as §1
[13] = Inhibition of beta-lactamase IMP-1 (unknown origin) expressed in Escherichia coli BL21(DE3) using imipenem as substrate by measuring substrate hydrolysis at 200 uM by spectrophotometric analysis; method in brief: as §2
[14] = Inhibition of beta-lactamase IMP-1 (unknown origin) expressed in Escherichia coli BL21(DE3) using imipenem as substrate by measuring substrate hydrolysis at 100 uM by spectrophotometric analysis; method in brief: as §2
[15] = Inhibition of beta-lactamase NDM-1 (unknown origin) expressed in Escherichia coli LZ2310 assessed as potentiation of ceftazidime antibacterial activity by measuring ceftazidime induced diameter of inhibition zone at 80 uM incubated for 18 hrs by disk diffusion method (reference value: 15 mm); method in brief: as §1
[16] = Inhibition of beta-lactamase VIM2 (unknown origin) expressed in Escherichia coli BL21(DE3) using imipenem as substrate by measuring substrate hydrolysis at 100 uM by spectrophotometric analysis; method in brief: as §2
[17] = Inhibition of beta-lactamase L1 (unknown origin) expressed in Escherichia coli BL21(DE3) using nitrocefin as substrate by measuring substrate hydrolysis at 100 uM preincubated for 30 mins by spectrophotometric analysis; method in brief: as §4
[18] = system: Escherichia coli; test: Synergistic antibacterial activity against NDM-1 producing Escherichia coli assessed as MIC of imipenem at 32 ug/ml by broth microdilution method; type: functional; settings: dose 32 µg/ml
[19] = system: Escherichia coli; test: Synergistic antibacterial activity against NDM-1 producing Escherichia coli assessed as MIC of meropenem at 32 ug/ml by broth microdilution method; type: functional; settings: dose 32 µg/ml
[20] = system: Escherichia coli; test: Synergistic antibacterial activity against NDM-1 producing Escherichia coli assessed as MIC of ceftazidime at 32 ug/ml by broth microdilution method; type: functional; settings: dose 32 µg/ml
[21] = system: Escherichia coli; test: Synergistic antibacterial activity against NDM-1 producing Escherichia coli assessed ass MIC of ceftazidime/avibactam at 32 ug/ml by broth microdilution method; type: functional; settings: dose 32 µg/ml
Method in brief: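 MIC of ceftazidime-avibactam (avibactam fixed at 4 µg/mL) by CLSI broth microdilution in Mueller-Hinton broth. Used the NDM-1-producing multidrug-resistant E. coli clinical isolate SI-001M at 5 × 10⁴ CFU/well, with and without inhibitor at a fixed 32 µg/ml. No colistin added. Triplicate determinations.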

[22] = system: Escherichia coli; test: Antibacterial activity against NDM-1 producing Escherichia coli in presence of colistin by broth microdilution method.; type: functional
[23] = Inhibition of beta-lactamase L1 (unknown origin) expressed in Escherichia coli BL21(DE3) using nitrocefin as substrate by measuring substrate hydrolysis at 200 uM preincubated for 30 mins by spectrophotometric analysis
[24] = Inhibition of beta-lactamase VIM2 (unknown origin) expressed in Escherichia coli BL21(DE3) using imipenem as substrate by measuring substrate hydrolysis at 200 uM by spectrophotometric analysis; method in brief: as §2
[25] = system: Escherichia coli; test: Synergistic antibacterial activity against NDM-1 producing Escherichia coli assessed as MIC of imipenem at 32 ug/ml in presence of colistin by broth microdilution method; type: functional; settings: dose 32 µg/ml
[26] = system: Escherichia coli; test: Synergistic antibacterial activity against NDM-1 producing Escherichia coli assessed as MIC of meropenem at 32 ug/ml in presence of colistin by broth microdilution method; type: functional; settings: dose 32 µg/ml
Method in brief: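 Broth microdilution per CLSI in Mueller-Hinton broth against a multidrug-resistant NDM-1-producing E. coli clinical isolate (SI-001M), inoculum 5 × 10⁴ CFU/well. […] Run in triplicate.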

[27] = system: Escherichia coli; test: Synergistic antibacterial activity against NDM-1 producing Escherichia coli assessed as MIC of ceftazidime at 32 ug/ml in presence of colistin by broth microdilution method; type: functional; settings: dose 32 µg/ml
[28] = system: Escherichia coli; test: Synergistic antibacterial activity against NDM-1 producing Escherichia coli assessed ass MIC of ceftazidime/avibactam at 32 ug/ml in presence of colistin by broth microdilution method; type: functional; settings: dose 32 µg/ml
[29] = system: HeLa; test: Cytotoxicity in human HeLa cells assessed as reduction in cell viability upto 250 uM incubated for 72 hrs by MTT assay; type: cell-based
[30] = Inhibition of beta-lactamase VIM-2 (unknown origin) expressed in Escherichia coli LZ2310 assessed as potentiation of cefoxitin antibacterial activity by measuring cefoxitin induced diameter of inhibition zone at 320 uM incubated for 18 hrs by disk diffusion method (reference value: 14 mm); method in brief: as §1
[31] = Inhibition of beta-lactamase NDM-1 (unknown origin) expressed in Escherichia coli LZ2310 assessed as potentiation of ceftazidime antibacterial activity by measuring ceftazidime induced diameter of inhibition zone at 320 uM incubated for 18 hrs by disk diffusion method (reference value: 15 mm); method in brief: as §1
[32] = Inhibition of beta-lactamase VIM-2 (unknown origin) expressed in Escherichia coli XL-1 assessed as potentiation of cefoxitin antibacterial activity by measuring cefoxitin induced diameter of inhibition zone at 320 uM incubated for 18 hrs by disk diffusion method (reference value: 8 mm); method in brief: as §3
[33] = Inhibition of beta-lactamase IMP-1 (unknown origin) expressed in Escherichia coli LZ2310 assessed as potentiation of ceftazidime antibacterial activity by measuring ceftazidime induced diameter of inhibition zone at 320 uM incubated for 18 hrs by disk diffusion method (reference value: 9 mm); method in brief: as §1

inhibition zone (IZ) [1]: 20 mm
inhibition zone (IZ) [4]: 9 mm
IC50 [11]: 25.8 µM
SMILES: Cc1ccccc1-c1n[nH]c(=S)n1/N=C/c1ccccc1C(=O)O
Ki [2]: 120 µM
Ki [3]: 58 µM
Ki [5]: 110 µM
Ki [6]: 3 µM
Ki [7]: 1.6 µM
Ki [8]: 40 µM
Activity [9]: Non-Toxic
Activity [10]: Non-Toxic

inhibition zone (IZ) [12]: 14 mm
inhibition [13]: inactive
inhibition [14]: inactive
inhibition zone (IZ) [15]: 15 mm
inhibition [16]: inactive
inhibition [17]: inactive
MIC [18]: 8 µg/mL
MIC [19]: 16 µg/mL
MIC [20]: > 256 µg/mL
MIC [21]: > 256 µg/mL
MIC [22]: > 256 µg/mL
inhibition [23]: inactive
inhibition [24]: inactive
MIC [25]: 4 µg/mL
MIC [26]: 8 µg/mL
MIC [27]: > 256 µg/mL
MIC [28]: 4 µg/mL
SMILES: Oc1ccc(/C=N/n2c(-c3ccc(-c4ccccc4)cc3)n[nH]c2=S)c(O)c1
Ki [5]: 1.8 µM
Ki [7]: 2 µM
Activity [9]: Non-Toxic
Activity [10]: Non-Toxic
Activity [29]: Non-Toxic

inhibition zone (IZ) [30]: 14 mm
inhibition zone (IZ) [31]: 15 mm
inhibition zone (IZ) [32]: 8 mm
inhibition [16]: inactive
inhibition [17]: 60%
inhibition zone (IZ) [33]: 9 mm
inhibition [24]: inactive
SMILES: O=C(O)c1ccccc1/C=N/n1c(-c2cccc(Cl)c2)n[nH]c1=S
Ki [3]: 58 µM
Ki [5]: 7.5 µM
Ki [7]: 2 µM
